Test results: ChEMBL document CHEMBL4665651, “Design, synthesis, and biological evaluation of some novel 4-aminoquinazolines as Pan-PI3K inhibitors” (Bioorg Med Chem, 2019)
Activity calls are given as the source filed them. The rule behind the calls is not given here.

Columns and labels:
[1] = target: Phosphatidylinositol 4,5-bisphosphate 3-kinase catalytic subunit alpha isoform (Homo sapiens, UniProt P42336); assay: Inhibition of PI3Kalpha (unknown origin) using lipid as substrate incubated for 15 mins followed by substrate addition and measured after 60 mins ADPGloTM reagent based assay
Chain of Phosphatidylinositol 4,5-bisphosphate 3-kinase catalytic subunit alpha isoform (P42336 whole entry, canonical isoform): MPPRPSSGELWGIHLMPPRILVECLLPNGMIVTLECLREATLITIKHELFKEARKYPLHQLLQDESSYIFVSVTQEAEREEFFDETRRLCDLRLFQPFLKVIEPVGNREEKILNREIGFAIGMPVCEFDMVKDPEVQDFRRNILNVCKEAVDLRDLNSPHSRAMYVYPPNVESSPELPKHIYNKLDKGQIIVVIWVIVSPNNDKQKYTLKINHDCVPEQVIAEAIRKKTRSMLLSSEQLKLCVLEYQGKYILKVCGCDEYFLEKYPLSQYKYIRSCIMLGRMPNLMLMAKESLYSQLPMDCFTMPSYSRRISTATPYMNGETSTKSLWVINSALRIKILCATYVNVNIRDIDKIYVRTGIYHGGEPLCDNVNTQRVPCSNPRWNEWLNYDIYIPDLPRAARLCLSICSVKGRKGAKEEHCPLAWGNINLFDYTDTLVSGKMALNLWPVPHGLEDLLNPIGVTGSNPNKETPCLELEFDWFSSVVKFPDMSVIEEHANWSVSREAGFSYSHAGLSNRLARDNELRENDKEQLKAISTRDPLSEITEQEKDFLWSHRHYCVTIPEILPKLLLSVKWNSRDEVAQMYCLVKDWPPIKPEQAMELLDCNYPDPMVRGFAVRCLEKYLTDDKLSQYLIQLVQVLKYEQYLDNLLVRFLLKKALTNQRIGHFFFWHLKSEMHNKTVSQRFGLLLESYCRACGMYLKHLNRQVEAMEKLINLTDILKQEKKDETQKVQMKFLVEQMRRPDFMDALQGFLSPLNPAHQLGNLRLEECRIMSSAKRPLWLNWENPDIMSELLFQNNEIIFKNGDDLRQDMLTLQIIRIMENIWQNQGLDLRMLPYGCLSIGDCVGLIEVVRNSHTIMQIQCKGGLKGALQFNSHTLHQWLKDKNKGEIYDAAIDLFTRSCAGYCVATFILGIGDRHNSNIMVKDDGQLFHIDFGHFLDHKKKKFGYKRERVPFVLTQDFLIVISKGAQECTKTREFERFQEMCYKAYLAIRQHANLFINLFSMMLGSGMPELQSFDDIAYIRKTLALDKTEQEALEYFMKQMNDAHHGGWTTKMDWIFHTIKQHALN
Procedure, shortened: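 ADP-Glo luminescent readout of ADP formed. Isoforms tested: p110α/p85α, p110β/p85α, p120γ and p110δ/p85α, each in PI3K reaction buffer with lipid substrate. Enzyme preincubated with compound for 15 min at room temperature. ADP-Glo reagent added for 40 min, then detection reagent for 40 min. IC50 from normalized nonlinear dose–response fit.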

[2] = test system: MCF7; assay: Induction of apoptosis in human MCF7 cells assessed as late apoptotic cells at 0.4 uM incubated for 48 hrs by annexin V-FITC and propidium iodide staining based flow cytometry analysis (reference value: 9.2 %); format: functional
[3] = test system: MCF7; assay: Induction of apoptosis in human MCF7 cells assessed as viable cells at 0.4 uM incubated for 48 hrs by annexin V-FITC and propidium iodide staining based flow cytometry analysis (reference value: 87.7 %); format: functional; settings: read-out: Activity
[4] = test system: MCF7; assay: Inhibition of PI3K in human MCF7 cells assessed as Akt phosphorylation by Western blot analysis; format: cell-based; settings: dose microM 0.1-10
Procedure, shortened: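 MCF-7 cells treated at 0.1, 1 and 10 μM, then washed in cold PBS and lysed in RIPA buffer with protease and phosphatase inhibitors. Equal protein run on 10% SDS-PAGE and transferred to PVDF. Blots probed for total Akt and phospho-Akt (Ser473), with GAPDH as loading control.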

[5] = test system: MCF7; assay: Induction of apoptosis in human MCF7 cells assessed as nuclear fragmentation at 0.2 to 0.8 uM incubated for 48 hrs by Hoechst 33342 staining based fluorescence microscopic analysis; format: functional, cell-based; settings: dose microM 0.2-0.8, time 48.0 hrs
Procedure, shortened: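 MCF-7 cells seeded at 2×10⁵ per well in 6-well plates and allowed to settle 12 h. Treated 48 h, with medium-only controls. Stained with Hoechst 33342 for 30 min, washed, and nuclear morphology imaged by fluorescence microscopy.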

[6] = test system: MCF7; assay: Inhibition of PI3K in human MCF7 cells assessed as decrease in p-Akt/Akt ratio at 0.1 to 10 uM by Western blot analysis; settings: dose microM 0.1-10
[7] = test system: L02; assay: Cytotoxicity against human L02 cells assessed as reduction in cell viability incubated for 72 hrs by SRB assay; format: cell-based; settings: L02, 72 h
Procedure, shortened: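 Normal cells exposed to a range of compound concentrations for 72 h at 37 °C in 5% CO₂. Cells TCA-fixed and viability read by SRB protein staining, normalized to day-0 and negative-control OD. IC50 from non-linear regression; values are means of triplicate measurements.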

[8] = test system: HCT-116; assay: Antiproliferative activity against human HCT-116 cells assessed as reduction in cell viability incubated for 72 hrs by SRB assay; format: functional, cell-based; settings: HCT-116, 72 h
[9] = target: Epidermal growth factor receptor (Homo sapiens, UniProt P00533); assay: Inhibition of EGFR (unknown origin) using FAM-labeled peptide as substrate incubated for 10 mins followed by substrate addition and measured after 1 hr by mobility shift assay
Chain of Epidermal growth factor receptor (P00533 whole entry): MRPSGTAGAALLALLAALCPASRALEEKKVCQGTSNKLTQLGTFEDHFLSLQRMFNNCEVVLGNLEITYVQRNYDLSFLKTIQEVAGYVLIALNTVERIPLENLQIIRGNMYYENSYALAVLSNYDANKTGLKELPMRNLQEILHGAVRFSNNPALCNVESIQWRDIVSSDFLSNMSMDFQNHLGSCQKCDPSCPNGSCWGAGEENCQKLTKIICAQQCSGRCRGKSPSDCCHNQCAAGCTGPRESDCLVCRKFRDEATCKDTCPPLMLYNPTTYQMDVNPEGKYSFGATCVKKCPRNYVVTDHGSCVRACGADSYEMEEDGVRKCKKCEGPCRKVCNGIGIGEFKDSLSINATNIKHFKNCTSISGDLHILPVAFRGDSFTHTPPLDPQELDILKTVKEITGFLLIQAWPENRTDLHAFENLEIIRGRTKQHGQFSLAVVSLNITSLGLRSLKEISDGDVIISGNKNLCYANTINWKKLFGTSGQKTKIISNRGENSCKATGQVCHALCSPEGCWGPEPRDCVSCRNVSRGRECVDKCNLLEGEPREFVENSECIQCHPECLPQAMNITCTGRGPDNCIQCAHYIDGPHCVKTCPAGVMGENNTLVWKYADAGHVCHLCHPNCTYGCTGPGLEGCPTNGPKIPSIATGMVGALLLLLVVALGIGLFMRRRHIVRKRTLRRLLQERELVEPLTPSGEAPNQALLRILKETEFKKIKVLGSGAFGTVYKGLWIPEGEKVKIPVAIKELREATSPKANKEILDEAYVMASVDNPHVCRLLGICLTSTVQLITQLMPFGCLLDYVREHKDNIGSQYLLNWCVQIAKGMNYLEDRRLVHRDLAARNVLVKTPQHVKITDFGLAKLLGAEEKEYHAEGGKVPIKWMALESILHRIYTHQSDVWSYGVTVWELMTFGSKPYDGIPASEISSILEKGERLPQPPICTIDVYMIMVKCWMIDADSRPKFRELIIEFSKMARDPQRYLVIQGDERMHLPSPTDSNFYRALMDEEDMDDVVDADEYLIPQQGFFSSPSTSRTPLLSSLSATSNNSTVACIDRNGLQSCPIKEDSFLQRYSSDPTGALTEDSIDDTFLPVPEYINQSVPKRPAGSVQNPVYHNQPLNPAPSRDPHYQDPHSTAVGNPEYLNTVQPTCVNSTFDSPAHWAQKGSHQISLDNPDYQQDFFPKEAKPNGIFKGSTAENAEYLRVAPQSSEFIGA
Procedure, shortened: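 Mobility shift assay in 50 mM HEPES pH 7.5, 10 mM MgCl₂, 2 mM DTT, 0.0015% Brij35. Compound in 10-point DMSO dilution, run in duplicate. Enzyme preincubated with compound 10 min at room temperature. FAM-labeled peptide and ATP then added and reaction run at 28 °C for 1 h. Stopped with EDTA buffer; conversion turned into percent inhibition and fitted to a Hill equation for IC50.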

[10] = test system: A549; assay: Antiproliferative activity against human A549 cells assessed as reduction in cell viability incubated for 72 hrs by SRB assay; format: functional, cell-based; settings: A549, 72 h
Procedure, shortened: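 Cell lines grown at 37 °C in 5% CO₂: A549 in RPMI1640, MCF-7 in DMEM, each with 10% FBS plus penicillin/streptomycin/amphotericin B. Cells exposed to a range of compound concentrations for 72 h, then TCA-fixed and SRB-stained. Growth inhibition = 100 − 100×(OD sample − OD day 0)/(OD negative control − OD day 0). IC50 from non-linear regression of percent growth against concentration.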

[11] = test system: MCF7; assay: Induction of apoptosis in human MCF7 cells assessed as early apoptotic cells at 0.2 uM incubated for 48 hrs by annexin V-FITC and propidium iodide staining based flow cytometry analysis (reference value: 2.7 %); format: functional
[12] = test system: MCF7; assay: Induction of apoptosis in human MCF7 cells assessed as late apoptotic cells at 0.2 uM incubated for 48 hrs by annexin V-FITC and propidium iodide staining based flow cytometry analysis (reference value: 9.2 %); format: functional
[13] = test system: MCF7; assay: Induction of apoptosis in human MCF7 cells assessed as early apoptotic cells at 0.8 uM incubated for 48 hrs by annexin V-FITC and propidium iodide staining based flow cytometry analysis (reference value: 2.7 %); format: functional

## COc1ncc(-c2ccc3ncnc(Nc4cnn(CCO)c4)c3c2)cc1NS(=O)(=O)c1ccc(F)cc1F
[1]
  IC50: 0.2 nM
[2]
  Activity: 23.6%
[3]
  viability at 0.4 µM: 70%
[4]
  inhibition: Dose-dependent effect
[5]
  Activity: Active
[6]
  inhibition: Active
[7]
  IC50: 60 µM
[8]
  IC50: 330 nM
[9]
  IC50: > 10 µM
[10]
  IC50: 3.1 µM
[11]
  Activity: 2.8%
[12]
  Activity: 20.6%
[13]
  Activity: 4.8%
